Data on 17 compounds can be found in ChEMBL document CHEMBL4613231 (Bioorg Med Chem, 2020).

Series [1] deals with T1, Tyrosyl-DNA phosphodiesterase 1 (Homo sapiens, UniProt Q9NUW8). As to the kind of experiment: Inhibition of TDP1 (unknown origin) using 5'-(5,6 FAM-AAC GTC AGG GTC TTC C- BHQ1)-3' as substrate measured for every 1 min by fluorescence based assay. An outline of the steps: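 TDP1 buffer (50 mM Tris-HCl pH 8.0, 50 mM NaCl, 7 mM β-mercaptoethanol) with FAM/BHQ1 quenched biosensor at 50 nM final and inhibitor over a concentration range. Started by adding TDP1 (1.5 nM), 26 °C, fluorescence (Ex485/Em520) read every 1 min. Linear-phase slope compared with DMSO control, IC50 taken from concentration-response curves, at least three independent experiments.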

Series [2] addresses T1, Tyrosyl-DNA phosphodiesterase 1. As to the kind of experiment: Inhibition of TDP1 (unknown origin) using 5'-(5,6 FAM-AAC GTC AGG GTC TTC C- BHQ1)-3' as substrate measured after 20 mins by gel-based assay. Summed up: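 Reaction (200 μL) in TDP1 buffer (50 mM Tris-HCl pH 8.0, 50 mM NaCl, 7 mM β-mercaptoethanol) with FAM/BHQ1 biosensor oligo at 50 nM final and inhibitor at various concentrations. Started with TDP1 at 1.5 nM final, run 20 min at room temperature, stopped with loading buffer. Products separated by denaturing PAGE, scanned and quantified, and IC50 derived.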

Series [3] can be described thus: (§1) Cytotoxicity against human T98G cells assessed as reduction in cell viability after 72 hrs by MTT assay. The series is classed as cell-based. Conditions: T98G cells. An outline of the steps: (§2)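 Cells plated at ~2000 per well, grown 24h at 37 °C in IMDM (5% CO2), then exposed to compounds at 1, 5, 20 and 100 µM for 72h. Viable cells quantified by colorimetric MTT test; CC50 taken as mean of three independent experiments.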
Background: Formazan colour is commonly taken as a measure of viable cells.

A short description of series [4]: (§3) Cytotoxicity against human MCF7 cells assessed as reduction in cell viability after 72 hrs by MTT assay. It is filed as cell-based. The settings on record: MCF7 cells. An outline of the steps: as §2
For series [5], the system named is WI-38. As to the kind of experiment: (§4) Cytotoxicity against human WI38 cells assessed as reduction in cell viability after 72 hrs by MTT assay. The series is classed as cell-based. Conditions: wi-38, 72 h. An outline of the steps: as §2
Series [6] has as its system T98G. As to the kind of experiment: Cytotoxicity against human T98G cells at 1 uM after 72 hrs in presence of topotecan by MTT assay. It is filed as cell-based.
Series [7] relates to T98G. The description is as §1. Conditions: t98g, 72 h. It is filed as cell-based. An outline of the steps:
as §2

Series [8] has as its system A549. As to the kind of experiment: Cytotoxicity against human A549 cells assessed as reduction in cell viability after 72 hrs by MTT assay. The series is classed as cell-based. The settings on record: a549, 72 h. Summed up:
as §2

For series [9], the system named is MCF7. Described as §3. It is filed as cell-based. Conditions: mcf7, 72 h. Summed up:
as §2

In series [10] the test system is WI-38. Briefly: Cytotoxicity against human WI38 cells at 1 uM after 72 hrs in presence of topotecan by MTT assay. Conditions: wi-38, 72 h. It is filed as cell-based.
Series [11] in a line: as §4. It is filed as cell-based, WI-38. The settings on record: WI-38 cells. Summed up:
as §2

T1 sequence (Q9NUW8 whole entry): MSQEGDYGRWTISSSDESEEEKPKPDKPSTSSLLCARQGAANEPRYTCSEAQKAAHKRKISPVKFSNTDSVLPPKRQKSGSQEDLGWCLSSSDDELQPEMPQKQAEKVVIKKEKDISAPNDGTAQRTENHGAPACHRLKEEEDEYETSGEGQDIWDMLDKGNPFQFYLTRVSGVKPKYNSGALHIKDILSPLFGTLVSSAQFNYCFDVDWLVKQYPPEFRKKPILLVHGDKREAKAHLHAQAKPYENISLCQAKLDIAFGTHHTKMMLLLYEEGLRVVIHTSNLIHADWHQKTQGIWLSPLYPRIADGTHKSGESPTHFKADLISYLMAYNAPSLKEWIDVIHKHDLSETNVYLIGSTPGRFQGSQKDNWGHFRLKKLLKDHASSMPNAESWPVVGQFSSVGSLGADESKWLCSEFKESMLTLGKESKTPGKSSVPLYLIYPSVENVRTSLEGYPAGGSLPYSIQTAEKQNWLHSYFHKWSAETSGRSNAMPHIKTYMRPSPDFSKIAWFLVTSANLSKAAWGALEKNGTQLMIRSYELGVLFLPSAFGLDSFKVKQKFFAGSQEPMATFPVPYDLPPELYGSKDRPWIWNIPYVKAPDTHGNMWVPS

By IC50 is commonly meant the concentration needed to halve the response being measured. Higher therefore signals lower potency. In [1], `O=C(COc1cc2oc(=O)cc(-c3ccccc3)c2cc1Cl)NC[C@H]1CC[C@H](C(=O)O)CC1` returned an IC50 above 100 µM.

For orientation: CC50 means the concentration at which the toxic effect on the cells reaches its halfway point. As to `Cc1c(CC(=O)N[C@@H](CSCc2ccccc2)C(=O)O)c(=O)oc2c(C)c3occ(-c4ccc(F)cc4)c3cc12`, the IC50 in series [2] came out at 1.75 µM; in series [1], 1.06 µM. The CC50 at 72 h in [3] was determined as 66 µM; in [4], 80 µM.

In the case of `Cc1c(CCC(=O)N[C@@H](CSCc2ccccc2)C(=O)O)c(=O)oc2cc3oc4c(c3cc12)CCCC4`, the midpoint of inhibition in [1], the IC50, lay at 15.4 µM.

As for `CC(C)OCCCNC(=O)c1cc2c([nH]c3ccccc32)c(-c2ccc3c(c2)OCO3)n1`, the IC50 in series [1] stood at 3.1 µM.

`O=C(NCCc1c[nH]c2ccccc12)c1cc2c([nH]c3ccccc32)c(-c2ccc3c(c2)OCO3)n1` showed an IC50 in series [1] of 0.98 µM. Compared with the last compound, the IC50 is about 3.2-fold lower.

In turn, `Cc1c(CC(=O)NC(Cc2ccc(Cl)cc2)C(=O)O)c(=O)oc2c(C)c3occ(-c4ccc(F)cc4)c3cc12` (configuration not stated) returned a 50% inhibitory concentration (IC50) in series [1] of 0.85 µM.

`COc1ccc(-c2cc(=O)oc3cc(OCC(=O)N[C@H](C(=O)O)c4ccccc4)ccc23)cc1` returned an IC50 in series [1] of 12.9 µM.

Turning to `O=c1cc(-c2cc3ccccc3oc2=O)c2ccc(OCc3c(Cl)cccc3Cl)cc2o1`, the Activity result was “Non-Toxic” in series [5]; “Toxic” in [6]; “Non-Toxic” in series [7]; “Non-Toxic” in [8]; “Non-Toxic” in series [9]; “Toxic” in [10]. In series [1], this compound gave an IC50 of 0.099 µM.

Compound `O=C(NCCC1=CCCCC1)c1cc2c([nH]c3ccccc32)c(-c2ccc3c(c2)OCO3)n1` yielded a half-inhibitory concentration (IC50) in [1] of 1.3 µM. In other words, the single-digit micromolar range.

`O=c1cc(-c2cc3ccccc3oc2=O)c2ccc(OCc3cccc4ccccc34)cc2o1`: the IC50 in [1] was 0.27 µM.

As to `O=c1cc(-c2cc3ccccc3oc2=O)c2ccc(OCc3ccccc3Cl)cc2o1`, the CC50 at 72 h in series [3] was found to be 16 µM. Moreover, half-maximal inhibition in series [1] (IC50) was put at 0.28 µM.

In turn, `Cc1c(Cc2ccccc2)c(=O)oc2cc(OCC(=O)N[C@@H](CSCc3ccccc3)C(=O)O)ccc12` displayed a half-inhibitory concentration (IC50) in series [1] of 3.5 µM.

Consider `CCCc1cc(=O)oc2c(C)c(OCC(=O)NC(Cc3c[nH]c4ccc(O)cc34)C(=O)O)ccc12` (configuration not stated), for which, in series [1], the IC50 is 5.6 µM.

In turn, `COc1cccc2cc(-c3cc(=O)oc4cc(OCC(C)=O)ccc34)c(=O)oc12` gave a half-maximal inhibitory concentration (IC50) in series [1] of 7.6 µM.

As for `COc1cccc2cc(-c3cc(=O)oc4c(C)c(OCc5ccc(Cl)cc5)ccc34)c(=O)oc12`, the CC50 at 72 h stood at 60 µM in series [11], 16 µM in series [3] and 17 µM in series [4]. Also, the Activity entry in series [6] and in series [10] was “Toxic” each time. Also, the IC50 in series [1] stood at 0.36 µM.

With `Cc1oc2c(C)c3oc(=O)c(CC(=O)NCC(=O)O)c(C)c3cc2c1-c1ccccc1`, the IC50 in series [1] was above 100 µM.

For the compound `CC(C)C[C@H](N)C(=O)N1CCC(C(=O)N[C@@H](Cc2ccccc2)C(=O)NCc2ccccc2F)CC1`, the IC50 in [1] was above 100 µM.
